Reference: publication PMC7655718 (The Journal of antibiotics, 2020)
≈ marks a conversion by molar mass, not a printed value. Where two headings read alike, the source gives them in different places.

Columns and labels:
[1] = tested on: S. aureus ATCC 25923 (Sa23); assay: MIC, microdilution with resazurin; format: cell-based; conditions: Staphylococcus aureus, ATCC25923, read-out: MIC Sa23
How it was run: (§1)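 Compounds dissolved in DMSO at 2 mg/mL. Overnight blood-agar colonies were suspended in PBS to 0.5 McFarland, then diluted in Mueller Hinton broth to about 1x10^6 cfu/mL with resazurin (1:1000 of 0.1% w/v stock). Twofold DMSO dilutions were added 1:40, giving 50 to 0.4 μg/mL at 2.5% DMSO. Incubation was 35 °C for 16-20 h. Blue/non-turbid wells counted as inhibited, pink/turbid as grown.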

[2] = tested on: S. aureus ATCC 33591 (Sa91); assay: MIC, microdilution with resazurin; format: cell-based; conditions: Staphylococcus aureus, ATCC33591, read-out: MIC Sa91
How it was run: as §1

[3] = tested on: S. aureus ATCC 33592 (Sa92); assay: MIC, microdilution with resazurin; format: cell-based; conditions: Staphylococcus aureus, ATCC33592, read-out: MIC Sa92
How it was run: as §1

[4] = tested on: S. aureus ATCC 700699 (Sa99); assay: MIC, microdilution with resazurin; format: cell-based; conditions: Staphylococcus aureus, ATCC700699, read-out: MIC Sa99
How it was run: as §1

[5] = tested on: S. aureus BAA-2312 (Sa12); assay: MIC, microdilution with resazurin; format: cell-based; conditions: Staphylococcus aureus, BAA2312, read-out: MIC Sa12
How it was run: as §1

[6] = tested on: S. epidermidis 700296 (Se); assay: MIC, microdilution with resazurin; format: cell-based; conditions: Staphylococcus epidermidis, read-out: MIC Se
How it was run: as §1

[7] = tested on: B. subtilis ATCC 6623 (Bs); assay: MIC, microdilution with resazurin; format: cell-based, Bacillus subtilis; conditions: Bacillus subtilis, ATCC6623, read-out: MIC Bs
[8] = tested on: A. baumannii ATCC 747 (Ab47); assay: MIC, microdilution with resazurin; format: cell-based, Acinetobacter baumannii; conditions: for MIC: Acinetobacter baumannii, ATCC747, read-out: MIC Ab47
How it was run: as §1

[9] = tested on: A. baumannii ATCC 19606 (type strain, Ab06); assay: MIC and MBC; format: cell-based, Acinetobacter baumannii
How it was run: as §1

[10] = tested on: S. aureus ATCC 25923 biofilm formation; assay: Biofilm inhibition assay; format: cell-based, Staphylococcus aureus
How it was run: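 Blood-agar culture was suspended in PBS (0.5 McFarland), then diluted 1:100 in yeast extract casamino acid broth (about 1x10^6 cfu/mL). Compound at 2xMIC, MIC and 0.5xMIC was added before biofilm formation, in triplicate, with broth-only and bacteria+DMSO controls. Incubation was 35 °C for 24 h. Wells were PBS-washed, dried, stained with 0.1% crystal violet, solubilised in 33% acetic acid and read at 620 nm. % inhibition = [1−(ODcompound−ODbroth)/(ODdmso−ODbroth)]×100, from mean and SD.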

[11] = tested on: S. aureus ATCC 25923 preformed biofilm; assay: Biofilm destruction assay; format: cell-based, Staphylococcus aureus; conditions: 2xMIC
How it was run: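 Biofilm was first grown in 96-well plates for 24 h at 35 °C and washed with PBS to remove unadhered cells. Fresh yeast extract casamino acid broth was added with compound at 2xMIC, MIC or 0.5xMIC, or DMSO, in triplicate, plus broth-only wells. Incubation was 35 °C for 24 h. Crystal violet was stained, solubilised and read at 620 nm. % destruction = [1−(ODcompound−ODbroth)/(ODdmso−ODbroth)]×100, from triplicate means.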

[12] = tested on: S. aureus ATCC 33599 (MRSA); assay: BacLight membrane permeability assay; format: cell-based, Staphylococcus aureus; conditions: versus positive control vancomycin
[13] = tested on: human embryonic kidney cell line (HEK293); assay: Toxicity against HEK293 cell line; format: cell-based; conditions: for selectivity factor (IC50/MIC): HEK293 IC50 over MIC, as high as
[14] = tested on: tested Gram-positive bacterial strains; assay: MIC, text summary over tested Gram-positive strains; format: cell-based; conditions: for MIC: read-out: MIC value as low as
[15] = tested on: S. aureus ATCC 33599 (MRSA); assay: MIC and MBC; format: cell-based, Staphylococcus aureus; set-up: MBC as multiple of the MIC: unit not given beside the values; conditions: for MBC / MIC: Staphylococcus aureus, ATCC33599|MRSA
How it was run: as §1

[16] = tested on: S. aureus ATCC 33599 (MRSA); assay: Time kill assay; format: cell-based, Staphylococcus aureus
How it was run: (§2)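 Growth curves by optical density set the log phase. Log-phase bacteria (about 2 h shaking in Mueller Hinton broth II) were diluted in warm broth to about 3x10^6 cfu/mL. They were exposed to compound at 4xMIC (other multiples where indicated), in triplicate, at 35 °C. Colistin (A. baumannii) or vancomycin (S. aureus) and DMSO were included. Samples at 0, 2, 4, 6, 8, 10, 12 and 24 h were counted by drop plate on blood agar (18-24 h, 35 °C). Log cfu/mL was plotted against time.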

[17] = tested on: A. baumannii ATCC BAA-1605 (Ab05); assay: MIC, microdilution with resazurin; format: cell-based, Acinetobacter baumannii
How it was run: as §1

A. baumannii ATCC 19606 = assay: Time kill assay; format: cell-based, Acinetobacter baumannii; conditions: 4xMIC
How it was run: as §2

[18] = Acinetobacter baumannii, ATCC19606, read-out: MIC Ab06
[19] = MIC and 0.5xMIC tested, 24 hours

Compound | MIC [1] [µg/mL] | MIC [2] [µg/mL] | MIC [3] [µg/mL] | MIC [4] [µg/mL] | MIC [5] [µg/mL] | MIC [6] [µg/mL] | MIC [7] [µg/mL] | MIC [8] [µg/mL] | MIC [9, 18] [µg/mL] | membrane disruption activity, PI/SYTO-9 ratio [12] | selectivity factor (IC50/MIC) [13] | antimicrobial activity against the tested strains [14] | MBC [15] [µg/mL] | MIC [15] [µg/mL] | time kill effect ([16]; 4xMIC, 24 hours at 35 °C) | MIC [14] [µg/mL] | destruction of preformed biofilm [11, 19] | also measured
O=C(O)c1ccc(-n2cc(/C=N/Nc3cc(F)ccc3F)c(-c3ccc4ccccc4c3)n2)cc1 [Compound 19] | 1.56 (≈ 3.33 µM) | 3.12 (≈ 6.67 µM) | 1.56 (≈ 3.33 µM) | 0.78 (≈ 1.67 µM) | 3.12 (≈ 6.67 µM) | 3.12 (≈ 6.67 µM) | 3.12 (≈ 6.67 µM) | > 50 | > 50 | more potent membrane disruption activity than vancomycin | ≤ 48.7 | enhanced activity against all the tested strains |  |  |  |  |  | inhibition of biofilm formation ([10]; 2xMIC, MIC and 0.5xMIC concentrations, 24 hours): most effective compound; destruction of preformed biofilm [11]: potent activity
O=C(O)c1ccc(-n2cc(/C=N/Nc3ccc(Cl)cc3Cl)c(-c3ccc4ccccc4c3)n2)cc1 [Compound 20] | 3.12 (≈ 6.23 µM) | 6.25 (≈ 12.5 µM) | 0.78 (≈ 1.56 µM) | 0.78 (≈ 1.56 µM) | 3.12 (≈ 6.23 µM) | 3.12 (≈ 6.23 µM) | 3.12 (≈ 6.23 µM) | > 50 | > 50 | more potent membrane disruption activity than vancomycin | ≤ 48.7 | enhanced activity against all the tested strains | 6.25 (≈ 12.5 µM) | 0.78 (≈ 1.56 µM) | mild bactericidal effect |  |  | MBC as multiple of the MIC ([15]; S. aureus ATCC 33599 (MRSA)): 8; time kill effect ([16]; 8xMIC): strongly bactericidal; time to kill all bacteria ([16]; 8xMIC): ≤ 4 h
O=C(O)c1ccc(-n2cc(/C=N/Nc3c(F)c(F)cc(F)c3F)c(-c3ccc4ccccc4c3)n2)cc1 [Compound 23] | 3.12 (≈ 6.19 µM) | > 50 | 1.56 (≈ 3.09 µM) | 1.56 (≈ 3.09 µM) | > 50 | > 50 | 3.12 (≈ 6.19 µM) | > 50 | > 50 |  |  |  | 12.5 (≈ 24.8 µM) | 1.56 (≈ 3.09 µM) |  | ≥ 0.78 |  | toxicity for HEK293 [13]: selective toxicity for bacterial cells
O=C(O)c1ccc(-n2cc(/C=N/Nc3ccc(C(F)(F)F)cc3)c(-c3ccc4ccccc4c3)n2)cc1 [Compound 25] | 0.78 (≈ 1.56 µM) | 25 (≈ 50 µM) | 0.78 (≈ 1.56 µM) | 0.78 (≈ 1.56 µM) | 12.5 (≈ 25 µM) | 25 (≈ 50 µM) | 1.56 (≈ 3.12 µM) | > 50 | > 50 |  |  |  | 25 (≈ 50 µM) | 0.78 (≈ 1.56 µM) |  | ≥ 0.78 | excellent ability to eliminate the preformed biofilms | inhibition of biofilm formation ([10]; 2xMIC): potent biofilm inhibition activity
CN[C@H](CC(C)C)C(=O)N[C@H]1C(=O)N[C@@H](CC(N)=O)C(=O)N[C@H]2C(=O)N[C@H]3C(=O)N[C@H](C(=O)N[C@H](C(=O)O)c4cc(O)cc(O)c4-c4cc3ccc4O)[C@H](O)c3ccc(c(Cl)c3)Oc3cc2cc(c3O[C@@H]2O[C@H](CO)[C@@H](O)[C@H](O)[C@H]2O[C@H]2C[C@](C)(N)[C@H](O)[C@H](C)O2)Oc2ccc(cc2Cl)[C@H]1O [VC, vancomycin, reference compound] | 1.56 (≈ 1.08 µM) | 3.12 (≈ 2.16 µM) | 0.39 (≈ 0.269 µM) | 3.12 (≈ 2.16 µM) | 0.78 (≈ 0.538 µM) | 3.12 (≈ 2.16 µM) | 0.195 (≈ 0.135 µM) | > 50 | > 50 |  |  |  | 6.25 (≈ 4.31 µM) | 3.12 (≈ 2.16 µM) | mildly bactericidal |  | almost failed to show any activity | inhibition of biofilm formation ([10]; 0.5xMIC): weak inhibition; inhibition of biofilm formation ([10]; 2xMIC and MIC concentration): potent inhibition; time until bacteria were eliminated ([16]; 4xMIC): ≤ 8 h
colistin [reference compound] |  |  |  |  |  |  |  |  |  |  |  |  |  |  |  |  |  | MIC Ab05 [17]: 3.125 µg/mL; MIC Ab47 ([8]; A. baumannii ATCC 747): 1.56 µg/mL; MIC Ab06 ([9]; A. baumannii ATCC 19606 (type strain)): 3.125 µg/mL; MIC ([9]; A. baumannii ATCC 19606, Table 2): 3.125 µg/mL; MBC ([9]; A. baumannii ATCC 19606, concentration killing 99.9% or greater): 6.25 µg/mL; time to completely kill the starting population (A. baumannii ATCC 19606): ≤ 4 h; time kill effect (A. baumannii ATCC 19606; 24 hours at 35 °C): immediate bactericidal effect
